Assay results from different studies.
Lines come from different studies, so protocols differ.
CDK16: Cyclin-dependent kinase 16 (CDK16, Homo sapiens, UniProt Q00536)
CDK16 with cyclin Y: Cyclin-dependent kinase 16, with cyclin Y (CDK16, Homo sapiens, UniProt Q00536)

SMILES	target	test	conditions	measurement	result
CCCCNc1ncc2c(-c3ccc(F)cc3)nn(C[C@H]3CC[C@H](N)CC3)c2n1	CDK16	target engagement in cells, inhibitor, chemoproteomics	20 mM	inhibition	38.5%
Nc1ncnc2occ(-c3ccc(NC(=O)Nc4cc(C(F)(F)F)ccc4F)cc3)c12	CDK16	cell-free assay, inhibitor	20 µM	remaining signal	0.15%
Cn1c2c(c3ccccc31)C(C#N)C(C)(C)NC2=O (stereo not drawn)	CDK16	thermal stability, DSF	10 µM	ΔTm	0.2 °C
O=C(CSc1nc2nccnc2c(=O)n1CCc1ccccc1)Nc1nccs1	CDK16 with cyclin Y	enzyme activity, inhibitor	10 µM	inhibition	-7%
CCS(=O)(=O)c1cc2cc(C[C@](O)(CC(C)(C)c3ccc(F)cc3C(N)=O)C(F)(F)F)[nH]c2cn1	CDK16	cell-free assay, competition with immobilised ligand	1 µM	remaining binding	100%
Cc1ccc(C(=O)NCc2ccsc2)cc1C#Cc1cn(C(C)C)c2ncnc(N)c12	CDK16 with cyclin Y	enzyme activity, inhibitor	1 µM	activity vs control	101%
Cn1c2c(c3ccc(Cl)c(Cl)c31)C(C#N)C(C)(C)NC2=O (stereo not drawn)	CDK16	thermal stability, DSF	10 µM	ΔTm	0.7 °C
CC(C)(C)c1nc2c(s1)c1nc(N)ncc1c1ccc(NS(=O)(=O)c3c(F)cccc3F)c(F)c12	CDK16 with cyclin Y	enzyme activity, inhibitor, radiometric	1 µM	remaining activity	87%
CCCOc1ccc([C@H]2[C@H](C(=O)O)[C@@H](c3ccc4c(c3)OCO4)CN2CC(=O)Nc2c(CC)cccc2CC)cc1	CDK16	cell-free assay, competition with immobilised ligand	1 µM	remaining binding	77%
CCN1CCC2(CC1)NC(=O)c1c(c3ccc(Cl)c(Cl)c3n1C)C2C#N (racemic)	CDK16	thermal stability, DSF	10 µM	ΔTm	0 °C
Nc1cnc(N2CCc3cc(S(=O)(=O)Nc4c(F)cc(Cl)cc4F)cc(N4CCCC4=O)c32)nc1	CDK16	cell-free assay, competition with immobilised ligand	1 µM	remaining binding	98%
N#CC1c2c([nH]c3c(Cl)c(Cl)ccc23)C(=O)NC12CCCCC2 (racemic)	CDK16	thermal stability, DSF	10 µM	ΔTm	0.9 °C
